Results as given in ChEMBL document CHEMBL1124987, “7-Deaza-2-phenyladenines: structure-activity relationships of potent A1 selective adenosine receptor antagonists” (J Med Chem, 1990).
Active and inactive are the calls of the source. The rule behind the calls is not given here.

Key:
Adenosine A2 receptor = Adenosine A2 receptor (Rattus norvegicus, UniProt P29276+P30543); assay: Binding affinity against Adenosine A2 receptor from rat striatal membrane using [3H]NECA as radioligand
[1] = target: T1, Adenosine A2 receptor (Rattus norvegicus) (UniProt P29276+P30543); assay: Inhibition of adenylate cyclase stimulation via Adenosine A2 receptor by NECA in rat pheochromocytoma PC12 cells; assay type: functional, cell-based; conditions: PC-12
Summary of the method: (§1)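 Membranes from rat pheochromocytoma PC12 cells; adenylate cyclase activated via A2 receptors by NECA, measured with a range of antagonist concentrations. K_B from the Schild equation using the ratio of NECA EC50 values with and without antagonist. Means ± SEM of three separate experiments in triplicate.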

[2] = target: T1, Adenosine A2 receptor (Rattus norvegicus); assay: Inhibition of adenylate cyclase stimulation via Adenosine A2 receptor by NECA in rat striatal membrane; assay type: functional, cell membranes; conditions: Striatum
Summary of the method: (§2)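 Rat striatal membranes; adenylate cyclase stimulated by NECA through A2 receptors, with antagonist present or absent. K_B derived by Schild equation from the NECA EC50 ratio with versus without antagonist.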

Adenosine receptor A1 = target: T2, Adenosine receptor A1 (Rattus norvegicus, UniProt P25099); assay: Binding affinity against Adenosine A1 receptor from rat brain membrane using [3H]R-PIA as radioligand
T2 sequence (P25099 whole entry): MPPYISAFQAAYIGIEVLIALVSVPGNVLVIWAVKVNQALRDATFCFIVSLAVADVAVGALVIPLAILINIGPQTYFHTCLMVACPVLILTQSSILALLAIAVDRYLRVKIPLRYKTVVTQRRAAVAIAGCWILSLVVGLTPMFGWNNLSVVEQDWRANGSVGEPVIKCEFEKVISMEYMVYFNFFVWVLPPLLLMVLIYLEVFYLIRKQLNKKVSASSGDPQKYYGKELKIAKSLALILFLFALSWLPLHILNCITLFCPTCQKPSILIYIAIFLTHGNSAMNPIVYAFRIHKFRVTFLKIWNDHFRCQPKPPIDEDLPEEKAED
Summary of the method: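 Rat cerebral cortical membranes; displacement of [3H]-(R)-PIA (Kd 1 nM) by a range of test concentrations. Nonspecific binding defined with 5 mM theophylline. Triplicate determinations in three separate experiments. IC50 converted to Ki via Cheng-Prusoff.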

[3] = target: T3, Adenosine receptor A1 (Rattus norvegicus) (UniProt P25099); assay: Reversal of adenylate cyclase inhibition via Adenosine A1 receptor by R-PIA in rat fat cells; assay type: functional, cell-based
T3 sequence (whole entry): T2 sequence (P25099 whole entry)
Summary of the method: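 Rat fat cell membranes; adenylate cyclase inhibited by R-PIA through A1 receptors, and antagonist reversal measured. K_B calculated with the Schild equation from the ratio of R-PIA IC50 values with and without antagonist.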

[4] = target: T1, Adenosine A2 receptor (Rattus norvegicus); assay: Inhibition of adenylate cyclase activity via A2 receptors by NECA in rat PC12 cells; c = Noncompetitive inhibition; assay type: functional, cell-based; conditions: PC-12; summary of the method: as §1
[5] = target: T1, Adenosine A2 receptor (Rattus norvegicus); assay: Inhibition of adenylate cyclase stimulation via Adenosine A2 receptor by NECA in rat striatal membrane; b= No effect; assay type: functional; summary of the method: as §2

Row | Compound | Ki (Adenosine A2 receptor) | Kb [1] | Kb [2] | Ki (Adenosine receptor A1) | Kb [3] | Kb [4] | Kb [5]
1 | Oc1ncnc2c1c1c(n2-c2ccccc2)CCCC1 | 1.35 µM | 0.87 µM | 1.76 µM | – | – | – | –
2 | CS(=O)(=O)c1nc(S(C)(=O)=O)c2c3c(n(-c4ccccc4)c2n1)CCCC3 | 157 µM | – | – | 16.9 µM | – | – | –
3 | Oc1ncnc2c1c1ccccc1n2-c1ccccc1 | 1.44 µM | 0.22 µM | – | – | 1.4 µM | – | –
4 | C=CCn1c(C)c(C)c2c(N)ncnc21 | 83 µM | 40 µM | – | 49 µM | – | – | –
5 | Cc1[nH]c2nc(-c3ccccc3Cl)nc(N)c2c1C | 85.6 µM | – | – | 5.17 µM | – | – | –
6 | Clc1ncnc2c1c1ccccc1n2-c1ccccc1 | 4.06 µM | – | – | 2.42 µM | – | – | –
7 | Nc1ncnc2c1c(C(=O)O)c(C(=O)O)n2-c1ccccc1 | – | – | – | 67 µM | – | – | –
8 | Cc1c(C)n(Cc2ccc(Br)cc2)c2ncnc(N)c12 | 154.9 µM | – | – | > 100 µM | – | – | –
9 | c1ccc(-n2c3ccccc3c3c(NC4CCCCC4)ncnc32)cc1 | 133 µM | – | – | 1.96 µM | – | – | –
10 | Nc1ncnc2c1c(C=O)c(C=O)n2-c1ccccc1 | 76.3 µM | – | – | 50.1 µM | – | – | –
11 | O=c1[nH]cnc2c1c1c(n2-c2ccccc2)CCCC1 | – | – | – | 2.07 µM | – | – | –
12 | CCCCCCn1c(C)c(C)c2c(N)ncnc21 | 263 µM | 42 µM | – | 60 µM | – | – | –
13 | CSc1nc(SC)c2c3c(n(-c4ccccc4)c2n1)CCCC3 | > 250 µM | – | – | 97.8 µM | – | – | –
14 | NNc1ncnc2c1c1ccccc1n2-c1ccccc1 | 7.71 µM | – | – | 8.42 µM | – | – | –
15 | Cc1nc(N)c2c(C)c(C)[nH]c2n1 | > 250 µM | – | – | 88 µM | – | – | –
16 | Cc1c(C)n(-c2ccccc2)c2ncnc(N)c12 | 123 µM | 62 µM | – | 18 µM | 22 µM | – | –
17 | Cc1[nH]c2ncnc(N)c2c1C | 208 µM | – | – | 55 µM | – | – | –
18 | Nc1ncnc2c1ccn2-c1ccccc1 | 25 µM | 17 µM | – | 3.1 µM | 4.6 µM | – | –
19 | Sc1nc(S)c2c3c(n(-c4ccccc4)c2n1)CCCC3 | > 250 µM | – | – | 84.8 µM | – | – | –
20 | COc1cccc(-n2c(C)c(C)c3c(N)ncnc32)c1OC | – | – | – | 54.3 µM | – | – | –
21 | Cc1nc(N)c2c(C)c(C)n(-c3ccccc3)c2n1 | 203 µM | – | – | 30.4 µM | – | – | –
22 | Cc1c(C)n(-c2ccccc2)c2nc(-c3ccccc3)nc(N)c12 | 0.024 µM | – | – | 0.036 µM | – | – | –
23 | Cc1c(C)n([C@H]2C[C@H](O)[C@@H](CO)O2)c2ncnc(N)c12 | > 250 µM | – | – | > 250 µM | – | – | –
24 | Nc1ncnc2c1c1c(n2-c2ccccc2)CCCC1 | 10.9 µM | 7.5 µM | 31.6 µM | 3.24 µM | – | – | –
25 | Cc1[nH]c2ncnc(O)c2c1C | 176 µM | 33 µM | – | 58 µM | – | – | –

Results, then the molecule that gave them:

Row | Ki (Adenosine A2 receptor) | Kb [1] | Kb [2] | Ki (Adenosine receptor A1) | Kb [3] | Kb [4] | Kb [5] | Compound
26 | 40.7 µM | – | – | 0.99 µM | – | – | – | Cc1c(C)n(-c2ccccc2)c2nc(-c3ccccc3Cl)nc(N)c12
27 | 80.8 µM | – | – | 0.165 µM | – | – | – | Cc1c(C)n([C@@H](C)c2ccccc2)c2nc(-c3ccccc3)nc(N)c12
28 | 21.3 µM | 5.5 µM | – | 1.49 µM | 0.8 µM | – | – | Cc1[nH]c2nc(-c3ccccc3)nc(N)c2c1C
29 | 20.8 µM | – | – | 0.73 µM | – | – | – | Cc1[nH]c2nc(-c3cccc(Cl)c3)nc(N)c2c1C
30 | 3.71 µM | 3.06 µM | – | 0.0047 µM | 0.0038 µM | – | – | Cc1c(C)n([C@H](C)c2ccccc2)c2nc(-c3ccccc3)nc(N)c12
31 | 59.9 µM | – | – | 0.028 µM | – | – | – | Cc1c(C)n(C(C)c2ccccc2)c2nc(-c3cccc(Cl)c3)nc(N)c12 (centres undefined)
32 | > 250 µM | – | – | 0.122 µM | 0.057 µM | Non-competitive inhibition | inactive | Cc1c(C)n(-c2ccccc2)c2nc(-c3ccc(Cl)cc3)nc(N)c12
33 | 28.1 µM | – | – | 0.052 µM | – | – | – | Cc1c(C)n(C(C)c2ccccc2)c2nc(-c3ccccc3Cl)nc(N)c12 (centres undefined)
34 | 5.98 µM | 1.73 µM | 14 µM | 1.95 µM | 3.3 µM | – | – | Nc1ncnc2c1c1ccccc1n2-c1ccccc1
35 | 35.6 µM | – | – | 1.24 µM | – | – | – | Cc1[nH]c2nc(-c3ccc(Cl)cc3)nc(N)c2c1C
36 | – | – | – | 0.88 µM | – | – | – | O=c1[nH]cnc2c1c1ccccc1n2-c1ccccc1
